{"source": "paper PMC10438863", "about": "(Journal of Enzyme Inhibition and Medicinal Chemistry, 2023)", "key": {"Bcl-2 protein family": {"test_system": "Bcl-2 protein family", "experiment": "Western blot of apoptosis associated proteins", "format": "cell-based", "details": "K562, 48 h, western blotting", "summary_of_the_method": "(§1)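 K562 cells were treated with or without test compound at several concentrations for 48 h. They were lysed in cold buffer with PMSF and centrifuged at 14,000 rpm for 15 min, and protein was quantified by BCA. Equal protein was run on SDS-PAGE, blotted to PVDF, blocked in 5% skim milk for 2 h, probed overnight at 4 °C, then secondary antibody for 1–2 h, and detected by ECL with densitometry. Targets: Cdc-2, Cyclin B1, Cdc25c; Bad, Bax, Bcl-2, Bcl-xl; GAPDH reference.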"}, "H22": {"test_system": "H22", "experiment": "CCK-8 antiproliferative assay, H22", "format": "cell-based, mouse", "details": "read-out: IC50 (µM) H22; H22; CCK-8, 72 h; mean ± SD", "summary_of_the_method": "(§2)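 Cells were grown in RPMI-1640 with 10% FBS at 37 °C in 5% CO2. About 3.5 × 10^3 cells/well were seeded, grown 24 h, then given test compound at several concentrations for 72 h in triplicate wells. CCK-8 was added for 2–3 h and OD read at 450 nm to give inhibition rate or IC50. K562 screen: mean of ≥2 independent experiments. Five-line panel: mean ± SD of three.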"}, "A549": {"test_system": "A549", "experiment": "CCK-8 antiproliferative assay, A549", "format": "cell-based", "details": "read-out: IC50 (µM) A549; A549; CCK-8, 72 h; mean ± SD", "summary_of_the_method": "as §2"}, "[1]": {"test_system": "colchicine binding site on tubulin", "experiment": "[3H]-colchicine competition scintillation proximity assay", "details": "tubulin 1 µM, [3H]-colchicine 5 µM", "summary_of_the_method": "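Competition scintillation proximity assay. Test compound was added to buffer (80 mM PIPES pH 6.8, 1 mM EGTA, 1 mM MgCl2, 10% glycerol, 1 mM GTP) containing tubulin 1 µM, then [3H]-colchicine 5 µM. After 2 h incubation, streptavidin-labelled SPA beads were added and radioactivity counted. Percent inhibition of colchicine binding was reported as mean ± SD of three independent experiments.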"}, "H22 tumour": {"test_system": "H22 tumour", "experiment": "Immunohistochemistry of tumour tissue", "format": "in vivo, mice", "details": "H22 tumours; 20 mg/kg; IHC; vs control group", "summary_of_the_method": "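Tumours came from the vehicle, CA-4 20 mg/kg and test compound 20 mg/kg allograft groups. They were fixed in 4% paraformaldehyde overnight, paraffin-embedded and sectioned. Sections were blocked with 1% BSA for 20 min, incubated with CD31 or Ki67 primary antibody overnight at 4 °C, then HRP goat anti-rabbit for 1 h, developed with DAB and counterstained with haematoxylin. CD31 staining gave microvessel density.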"}, "HUVECs [2]": {"test_system": "HUVECs", "experiment": "HUVEC wound healing assay", "format": "cell-based, human", "details": "24 h, dose-dependent", "summary_of_the_method": "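HUVECs were seeded at 5 × 10^5 cells/well overnight and incubated with or without test compound at several concentrations for 24 h. The monolayer was then scratched with a pipette tip and washed with PBS. The wound was imaged at 100× and imaged again after a further 24 h of culture.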"}, "[3]": {"experiment": "H&E staining of vital organs, in vivo safety", "details": "mice; 20 mg/kg; heart, liver, spleen, lung, kidney", "summary_of_the_method": "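Heart, liver, spleen, lung and kidney came from the H22 allograft mice at sacrifice: vehicle, CA-4 20 mg/kg and test compound 20 mg/kg groups. Organs were fixed in 4% paraformaldehyde overnight, paraffin-embedded, sectioned and stained with haematoxylin and eosin.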"}, "K562 cells [4]": {"test_system": "K562 cells", "experiment": "Confocal immunofluorescence assay of microtubule networks", "format": "cell-based", "details": "48 h, 15, 30, 60 nM"}, "H22 allograft": {"test_system": "H22 allograft", "experiment": "H22 allograft mice model, in vivo antitumor effect", "details": "20 mg/kg i.v. once a day, three weeks", "summary_of_the_method": "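H22 cells in log phase (1 × 10^7 cells/mL, 0.1 ml) were injected s.c. into the right flank. Tumour size and body weight were recorded every two days. Mice were sacrificed at about 21 days. TGI (%) = (1 − Wt/Wc) × 100, using mean tumour weights.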"}, "HUVEC": {"test_system": "HUVEC", "experiment": "Inhibition of HUVEC proliferation", "format": "cell-based, human", "details": "read-out: IC50 in inhibiting the proliferation of HUVEC"}, "MDA-MB-231 cells [5]": {"test_system": "MDA-MB-231 cells", "experiment": "Transwell invasion assay", "format": "cell-based", "details": "60 nM, untreated 81.3 ± 5.7"}, "K562 cell line": {"test_system": "K562 cell line", "experiment": "CCK-8 antiproliferative assay, K562", "format": "cell-based", "details": "K562, CCK-8, 72 h", "summary_of_the_method": "as §2"}, "normal cell line HFL-1": {"test_system": "normal cell line HFL-1", "experiment": "CCK-8 assay, normal cell line HFL-1", "format": "cell-based", "details": "read-out: IC50 (µM) HFL-1; normal cell line HFL-1; CCK-8, 72 h; mean ± SD", "summary_of_the_method": "as §2"}, "[6]": {"test_system": "Cyclin B1, Cdc-2 and Cdc-25c", "experiment": "Western blot of G2/M phase associated proteins", "format": "cell-based", "details": "K562; 48 h; western blotting; dose-dependent", "summary_of_the_method": "as §1"}, "K562 cells [7]": {"test_system": "K562 cells", "experiment": "PI cell cycle flow cytometry", "format": "cell-based", "details": "48 h, untreated 12.99 ± 0.26%"}, "K562 cells [8]": {"test_system": "K562 cells", "experiment": "Annexin V-FITC/PI apoptosis flow cytometry", "format": "cell-based", "details": "60 nM, 48 h, control 2.47%"}, "Hela": {"test_system": "Hela", "experiment": "CCK-8 antiproliferative assay, Hela", "format": "cell-based", "details": "read-out: IC50 (µM) Hela; Hela; CCK-8, 72 h; mean ± SD", "summary_of_the_method": "as §2"}, "HUVECs [9]": {"test_system": "HUVECs", "experiment": "HUVEC tube formation assay on Matrigel", "format": "cell-based, human", "details": "60 nM"}, "MDA-MB-231 cells [10]": {"test_system": "MDA-MB-231 cells", "experiment": "Transwell migration assay", "format": "cell-based", "details": "60 nM, untreated 231.3 ± 12.2"}, "K562 cells [11]": {"test_system": "K562 cells", "experiment": "Hoechst 33342 staining", "format": "cell-based", "details": "48 h"}}}
{"substance": "2-methoxy-4-((4,5,6-trimethoxy-2,3-dihydro-1H-inden-2-yl)methyl)phenol [Compound 12d]", "values": [{"measurement": "expression of antiapoptotic proteins Bcl-2 and Bcl-xl", "setting": "Bcl-2 protein family", "result": "downregulated"}, {"measurement": "expression level of proapoptotic proteins Bax and Bad", "setting": "Bcl-2 protein family; dose-dependent", "result": "upregulated"}, {"measurement": "IC50", "setting": "H22", "result": "0.068 ± 0.008", "unit": "µM"}, {"measurement": "IC50", "setting": "A549", "result": "0.087 ± 0.009", "unit": "µM"}, {"measurement": "Inhibition (%) of colchicine binding", "setting": "[1]; compound 1 µM", "result": "59.81 ± 3.84", "unit": "%"}, {"measurement": "Inhibition (%) of colchicine binding", "setting": "[1]; compound 5 µM", "result": "71.43 ± 1.03", "unit": "%"}, {"measurement": "Ki67-positive cells", "setting": "H22 tumour", "result": "decreased number of Ki-67 positive cells"}, {"measurement": "microvessel density (MVD), CD31", "setting": "H22 tumour", "result": "lower MVD level"}, {"measurement": "wound healing effect of HUVECs", "setting": "HUVECs [2]", "result": "the wound healing effect was disrupted"}, {"measurement": "pathological damage of vital organs (H&E)", "setting": "[3]", "result": "without obvious pathological damage"}, {"measurement": "effect on microtubule networks", "setting": "K562 cells [4]", "result": "caused disorder and destruction of microtubule networks"}, {"measurement": "body weight", "setting": "H22 allograft", "result": "no obvious body weight loss"}, {"measurement": "tumour growth inhibition (TGI) value", "setting": "H22 allograft; by tumour weight", "result": 74.94, "unit": "%"}, {"measurement": "IC50", "setting": "HUVEC", "result": "2260 ± 380", "unit": "nM"}, {"measurement": "number of invaded cells", "setting": "MDA-MB-231 cells [5]", "result": "51.3 ± 2.5"}, {"measurement": "Inhibition rate (%)", "setting": "K562 cell line; 0.1 µM", "result": 78.82, "unit": "%"}, {"measurement": "Inhibition rate (%)", "setting": "K562 cell line; 1 µM", "result": 80.57, "unit": "%"}, {"measurement": "IC50", "setting": "K562 cell line; read-out: IC50 (µM) K562, mean ± SD", "result": "0.028 ± 0.007", "unit": "µM"}, {"measurement": "IC50", "setting": "normal cell line HFL-1", "result": "0.271 ± 0.031", "unit": "µM"}, {"measurement": "expression levels of Cyclin B1, Cdc-2 and Cdc-25c", "setting": "[6]", "result": "down-regulate"}, {"measurement": "population at the G2/M phase", "setting": "K562 cells [7]; 15 nM", "result": "16.07 ± 0.83", "unit": "%"}, {"measurement": "population at the G2/M phase", "setting": "K562 cells [7]; 30 nM", "result": "21.23 ± 1.14", "unit": "%"}, {"measurement": "population at the G2/M phase", "setting": "K562 cells [7]; 60 nM", "result": "24.66 ± 0.63", "unit": "%"}, {"measurement": "percent of total apoptosis cells", "setting": "K562 cells [8]", "result": 57.90, "unit": "%"}, {"measurement": "IC50", "setting": "Hela", "result": "0.078 ± 0.005", "unit": "µM"}, {"measurement": "tube formation (capillary-like tubular networks) of HUVECs", "setting": "HUVECs [9]", "result": "almost all of the tube-like structure was broken"}, {"measurement": "number of migrated cells", "setting": "MDA-MB-231 cells [10]", "result": "124.0 ± 9.2"}, {"measurement": "apoptosis morphology and nucleus changes", "setting": "K562 cells [11]", "result": "induced K562 cells nuclear fragmentation and cell morphology changes"}]}
